Assays:
[1] = Cytotoxicity against human U937-derived macrophage-like cells assessed as reduction in cell viability after 24 hrs by MTT assay; type: cell-based, U-937; conditions: read-out: MNCC
How it was run: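 PMA-differentiated U937 macrophage-like cells (1×10^6 cells/well, RPMI-1% FBS) exposed to 2-fold serial dilutions from 1000 to 7.81 µM for 24 h. Viability read by MTT assay; highest non-cytotoxic concentration recorded.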

[2] = system: U-937; assay: Anti-inflammatory activity in human U937-derived macrophage-like cells assessed as inhibition of LPS-induced IL-6 secretion at 250 uM preincubated for 2 hrs followed by LPS addition measured after 24 hrs by ELISA relative to control; type: functional
[3] = system: U-937; assay: Anti-inflammatory activity in human U937-derived macrophage-like cells assessed as inhibition of LPS-induced IL-6 secretion at 125 uM preincubated for 2 hrs followed by LPS addition measured after 24 hrs by ELISA relative to control; type: functional
[4] = system: U-937; assay: Anti-inflammatory activity in human U937-derived macrophage-like cells assessed as inhibition of LPS-induced IL-6 secretion at 62.5 uM preincubated for 2 hrs followed by LPS addition measured after 24 hrs by ELISA relative to control; type: functional
[5] = system: U-937; assay: Anti-inflammatory activity in human U937-derived macrophage-like cells assessed as inhibition of LPS-induced IL-6 secretion at 31.25 uM preincubated for 2 hrs followed by LPS addition measured after 24 hrs by ELISA relative to control; type: functional
[6] = system: U-937; assay: Anti-inflammatory activity in human U937-derived macrophage-like cells assessed as inhibition of LPS-induced IL-6 secretion at 500 uM preincubated for 2 hrs followed by LPS addition measured after 24 hrs by ELISA relative to control; type: functional
[7] = system: U-937; assay: Anti-inflammatory activity in human U937-derived macrophage-like cells assessed as inhibition of LPS-induced IL-6 secretion preincubated for 2 hrs followed by LPS addition measured after 24 hrs by ELISA; type: functional, cell-based

`CCOC(=O)C(c1ccccc1)C(c1ccccc1)c1ccccc1` (centres undefined) gave an MNTC at 24 h [1] of 62.5 µM, an inhibition at 250 µM [2] of 85.3% and an inhibition at 125 µM [3] of 2%. It also gave an inhibition at 62.5 µM [4] of 0.4%, an inhibition at 31.25 µM [5] of 0.2% and an inhibition at 500 µM [6] of 99.8%.

`COc1cc(CCO)ccc1O` gave an MNTC at 24 h [1] of over 1000 µM, an inhibition at 250 µM [2] of 0.9% and an inhibition at 125 µM [3] of 1.1%. For the same compound, the inhibition at 500 µM [6] was 1.2%.

In the case of `COc1cc(Cc2ccc(O)c(OC)c2)ccc1O`, the MNTC at 24 h [1] is reported as 500 µM, the inhibition at 250 µM [2] is reported as 90.5% and the inhibition at 125 µM [3] is reported as 27.5%. It also gave an inhibition at 500 µM [6] of 98.1%.

`CCOC(=O)C(=C(c1ccccc1)c1ccccc1)c1ccccc1` showed an MNTC at 24 h [1] of under 15.6 µM, an inhibition at 250 µM [2] of 100% and an inhibition at 125 µM [3] of 11%. It also gave an inhibition at 62.5 µM [4] of 0.5%, an inhibition at 31.25 µM [5] of 0.5% and an inhibition at 500 µM [6] of 100%.

Work on `COc1cc(C(=O)CO)ccc1O` yielded an MNTC at 24 h [1] of 500 µM, an inhibition at 250 µM [2] of 64.4% and an inhibition at 125 µM [3] of 4.9%. For the same compound, the inhibition at 500 µM [6] was 90.1%.

`COc1ccc(C(=O)CO)cc1O` showed an MNTC at 24 h [1] of 500 µM, an inhibition at 250 µM [2] of 24.1% and an inhibition at 125 µM [3] of 0.8%. It also gave an inhibition at 500 µM [6] of 92.5%.

Work on `COc1ccc(C(O)CO)cc1O` (centres undefined) yielded an MNTC at 24 h [1] of 500 µM, an inhibition at 250 µM [2] of 20.9% and an inhibition at 125 µM [3] of 1.4%. For the same compound, the inhibition at 500 µM [6] was 83.8%.

`COc1ccc(CCO)cc1O` gave an MNTC at 24 h [1] of over 1000 µM, an inhibition at 250 µM [2] of 2.7% and an inhibition at 125 µM [3] of 0.9%. The inhibition at 500 µM [6] was 5.1%.

Compound `OCC(c1ccccc1)C(c1ccccc1)c1ccccc1` (centres undefined) has an MNTC at 24 h [1] of 31.2 µM, an inhibition at 250 µM [2] of 100% and an inhibition at 125 µM [3] of 100%. It also gave an inhibition at 62.5 µM [4] of 15.6%, an inhibition at 31.25 µM [5] of 1.4% and an inhibition at 500 µM [6] of 100%.

`COc1cc(C(O)CO)ccc1O` (centres undefined) gave an MNTC at 24 h [1] of 500 µM, an inhibition at 250 µM [2] of 8% and an inhibition at 125 µM [3] of 2.1%. The inhibition at 500 µM [6] was 86.8%.

Compound `COc1ccc(C(CO)C(c2ccc(OC)c(O)c2)c2ccc(OC)c(O)c2)cc1O` (centres undefined) has an MNTC at 24 h [1] of 250 µM, an inhibition at 250 µM [2] of 96.9% and an inhibition at 125 µM [3] of 48.3%. The inhibition at 62.5 µM [4] was 43.3%, the inhibition at 31.25 µM [5] was 34.5% and the inhibition at 500 µM [6] was 99.7%. The inhibition [7] was “Dose-dependent effect”.

In the case of `CCOC(=O)C(c1ccc(O)c(OC)c1)C(c1ccc(O)c(OC)c1)c1ccc(O)c(OC)c1` (centres undefined), the MNTC at 24 h [1] is reported as 250 µM, the inhibition at 250 µM [2] is reported as 91.9% and the inhibition at 125 µM [3] is reported as 34.6%. The inhibition at 62.5 µM [4] was 9.4%, the inhibition at 31.25 µM [5] was 4% and the inhibition at 500 µM [6] was 100%.

`CCOC(=O)C(=C(c1ccc(OC)c(O)c1)c1ccc(OC)c(O)c1)c1ccc(OC)c(O)c1` showed an MNTC at 24 h [1] of 62.5 µM, an inhibition at 250 µM [2] of 100% and an inhibition at 125 µM [3] of 97.8%. The inhibition at 62.5 µM [4] was 31.2%, the inhibition at 31.25 µM [5] was 0.8% and the inhibition at 500 µM [6] was 100%.

With `CCOC(=O)C(c1ccc(OC)c(O)c1)C(c1ccc(OC)c(O)c1)c1ccc(OC)c(O)c1` (centres undefined) the MNTC at 24 h [1] was 62.5 µM, the inhibition at 250 µM [2] was 96.8% and the inhibition at 125 µM [3] was 41.3%. It also gave an inhibition at 62.5 µM [4] of 5.9%, an inhibition at 31.25 µM [5] of 3% and an inhibition at 500 µM [6] of 100%.

In the case of `COc1cc(CC(=O)O)ccc1O` [HOMOVANILLIC ACID], the MNTC at 24 h [1] is reported as over 1000 µM, the inhibition at 250 µM [2] is reported as 0.2% and the inhibition at 125 µM [3] is reported as 0.3%. For the same compound, the inhibition at 500 µM [6] was 0.6%.

`COc1cc(C(CO)C(c2ccc(O)c(OC)c2)c2ccc(O)c(OC)c2)ccc1O` (centres undefined) gave an MNTC at 24 h [1] of 500 µM, an inhibition at 250 µM [2] of 84.7% and an inhibition at 125 µM [3] of 55.3%. It also gave an inhibition at 62.5 µM [4] of 4.7%, an inhibition at 31.25 µM [5] of 3.7% and an inhibition at 500 µM [6] of 93.8%. For the same compound, the inhibition [7] was “Dose-dependent effect”.

With `CCOC(=O)C(=C(c1ccc(O)c(OC)c1)c1ccc(O)c(OC)c1)c1ccc(O)c(OC)c1` the MNTC at 24 h [1] was 62.5 µM, the inhibition at 250 µM [2] was 100% and the inhibition at 125 µM [3] was 99.5%. For the same compound, the inhibition at 62.5 µM [4] was 11.2%, the inhibition at 31.25 µM [5] was 2.5% and the inhibition at 500 µM [6] was 100%.

Compound `CCOC(=O)Cc1ccc(O)c(OC)c1` has an MNTC at 24 h [1] of over 1000 µM, an inhibition at 250 µM [2] of 0.4% and an inhibition at 125 µM [3] of 0.2%. It also gave an inhibition at 500 µM [6] of 0.8%.

`COc1ccc(Cc2ccc(OC)c(O)c2)cc1O` showed an MNTC at 24 h [1] of 500 µM, an inhibition at 250 µM [2] of 92.5% and an inhibition at 125 µM [3] of 50.7%. For the same compound, the inhibition at 500 µM [6] was 99.8%.

Work on `COc1ccc(CC(=O)O)cc1O` yielded an MNTC at 24 h [1] of over 1000 µM, an inhibition at 250 µM [2] of 2.1% and an inhibition at 125 µM [3] of 0.5%. For the same compound, the inhibition at 500 µM [6] was 2%.

For `CCOC(=O)Cc1ccc(OC)c(O)c1`, the MNTC at 24 h [1] was over 1000 µM, the inhibition at 250 µM [2] was 3.2% and the inhibition at 125 µM [3] was 0.8%. It also gave an inhibition at 500 µM [6] of 8.3%.

Source: ChEMBL document CHEMBL3997844, “Synthesis and anti-inflammatory activity of isoquebecol” (Bioorg Med Chem, 2017)
